Measurements from different studies.
Protocols differ between the studies behind these lines.
Target: Ribosomal protein S6 kinase beta-1 (RPS6KB1, Homo sapiens, UniProt P23443)

COc1ncccc1-c1cnn2ccc(N3CCN(C(=O)OC(C)C)CC3)nc12  remaining binding (binding; competition with immobilised ligand; 1 µM): 100%
C#Cc1n[nH]c2c(-c3cn([C@@H](C)c4ccccn4)c(=O)[nH]c3=O)cc(F)cc12  inhibition (enzyme activity; inhibitor; 0.1 µM): 10.2%
Nc1ncc(-c2nc(N3CCOCC3)nc(N3CCOCC3)n2)c(C(F)F)n1  remaining binding (binding; competition with immobilised ligand; 10 µM): 76%
O=c1[nH]c2ccccc2n1C1CCN(Cc2ccc(-c3[nH]c4cc5ncnc5cc4nc3-c3ccccc3)cc2)CC1  remaining signal (cell-free assay; 0.5 µM): 101%
Cn1cncc1[C@@](O)(COc1ccc(C#N)cc1-c1ccc(OC(F)(F)F)cc1)c1ccc(C#N)cc1  remaining binding (cell-free assay; competition with immobilised ligand; 1 µM): 94%
CC(C)(C)c1cc(C=C(C#N)C#N)cc(Br)c1O  remaining activity (enzyme activity; inhibitor; 0.5 µM): 91.3%
Cn1cc(-c2cc(F)cc(N3CCn4c(cc5c4CCCC5)C3=O)c2CO)cc(Nc2ccc(N3CCN(C4COC4)CC3)cn2)c1=O  inhibition (enzyme activity; inhibitor; 0.1 µM): 10%
Cc1nn(C)cc1-c1nc2c(N3CCN(Cc4ccc(Cl)cc4)CC3)c(Cl)cnc2[nH]1  remaining binding (binding; competition with immobilised ligand; 1 µM): 92%
COc1cc(Nc2ncc(F)c(Nc3ccc4c(n3)NC(=O)C(C)(C)O4)n2)cc(OC)c1OC  inhibition (binding; 10 µM): 81%
C#Cc1n[nH]c2c(-c3cn([C@@H](C)c4ccccc4)c(=O)[nH]c3=O)cc(F)cc12  inhibition (enzyme activity; inhibitor; 0.1 µM): 18.6%
N#CC1(c2ccccn2)CCN(Cc2cc(C(=O)O)c(=O)n3ccccc23)CC1  remaining binding (cell-free assay; competition with immobilised ligand; 1 µM): 96%
Cn1cc(-c2cccc(N3CCc4c(sc5c4CC(C)(C)C5)C3=O)c2CO)cc(Nc2ccncn2)c1=O  inhibition (enzyme activity; inhibitor; 1 µM): 5%
